Assay results: ChEMBL document CHEMBL4765234 (J Med Chem, 2016)
Calls of active or inactive are those of the source. No cut-off for these calls is given here.

Assays:
[1] = target: T1, Peroxisome proliferator-activated receptor gamma (Homo sapiens) (UniProt P37231); test: Displacement of [3H]-[…] from PPARgamma (unknown origin) expressed in baculovirus infected Sf9 insect cells upto 30 uM measured after 10 hrs by microbeta scintillation counting analysis; conditions: dose microM <=30, time 10.0 hrs
T1 sequence (whole entry): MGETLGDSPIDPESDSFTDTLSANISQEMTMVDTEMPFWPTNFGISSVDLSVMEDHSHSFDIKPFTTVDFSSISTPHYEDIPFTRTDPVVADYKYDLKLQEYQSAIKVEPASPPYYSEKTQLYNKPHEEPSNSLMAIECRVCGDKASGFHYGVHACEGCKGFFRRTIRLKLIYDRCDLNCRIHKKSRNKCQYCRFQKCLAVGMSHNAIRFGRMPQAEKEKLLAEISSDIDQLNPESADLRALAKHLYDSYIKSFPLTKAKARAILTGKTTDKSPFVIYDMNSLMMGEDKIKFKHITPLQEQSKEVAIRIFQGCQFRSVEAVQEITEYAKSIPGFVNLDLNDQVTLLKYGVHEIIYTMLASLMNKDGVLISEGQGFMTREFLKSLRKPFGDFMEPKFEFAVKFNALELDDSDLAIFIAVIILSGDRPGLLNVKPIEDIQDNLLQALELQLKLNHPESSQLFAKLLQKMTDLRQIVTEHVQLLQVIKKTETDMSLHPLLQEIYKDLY
Procedure, shortened: (§1)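 Scintillation proximity assay. Sf9 lysates with baculovirus-expressed PPARα (0.3 μg), PPARδ (0.5 μg) or PPARγ (1.25 μg), each with RXRα, were bound via biotinylated DR2 oligo (0.126 nM) to streptavidin yttrium silicate beads. Buffer was HEPES pH 7.8 with KCl, MgCl2, DTT, CHAPS, 14% glycerol and salmon sperm DNA. A 3H reference agonist ligand was used, with 11 compound concentrations, for 10 h. Nonspecific binding was defined with 10000 nM unlabeled reference. Ki was derived from IC50.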

[2] = Protein binding in plasma (unknown origin) by equilibrium dialysis method; type: ADME, cell-free; conditions: human, read-out: PPB
Procedure, shortened: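 Plasma protein binding measured by equilibrium dialysis.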

[3] = target: T2, Peroxisome proliferator-activated receptor alpha (Homo sapiens) (UniProt Q07869); test: Displacement of [3H]-[…] from PPARalpha (unknown origin) expressed in baculovirus infected Sf9 insect cells upto 30 uM measured after 10 hrs by microbeta scintillation counting analysis; conditions: dose microM <=30, time 10.0 hrs; procedure, shortened: as §1
T2 sequence (whole entry): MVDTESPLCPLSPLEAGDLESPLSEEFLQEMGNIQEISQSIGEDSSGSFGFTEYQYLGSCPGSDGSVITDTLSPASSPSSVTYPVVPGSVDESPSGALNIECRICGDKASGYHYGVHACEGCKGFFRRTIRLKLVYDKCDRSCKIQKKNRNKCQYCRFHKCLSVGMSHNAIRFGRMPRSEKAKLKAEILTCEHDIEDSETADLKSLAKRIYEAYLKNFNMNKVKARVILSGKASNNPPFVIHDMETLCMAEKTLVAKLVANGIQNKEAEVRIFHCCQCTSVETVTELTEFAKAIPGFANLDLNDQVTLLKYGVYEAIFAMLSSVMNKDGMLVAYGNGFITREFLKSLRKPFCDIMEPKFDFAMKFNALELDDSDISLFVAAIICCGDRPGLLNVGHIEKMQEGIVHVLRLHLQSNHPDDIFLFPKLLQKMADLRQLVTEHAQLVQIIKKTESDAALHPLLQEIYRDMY

[4] = target: T3, Peroxisome proliferator-activated receptor delta (Homo sapiens) (UniProt Q03181); test: Displacement of [3H]-[…] from PPARdelta (unknown origin) expressed in baculovirus infected Sf9 insect cells upto 30 uM measured after 10 hrs by microbeta scintillation counting analysis; conditions: dose microM <=30, time 10.0 hrs; procedure, shortened: as §1
T3 sequence (whole entry): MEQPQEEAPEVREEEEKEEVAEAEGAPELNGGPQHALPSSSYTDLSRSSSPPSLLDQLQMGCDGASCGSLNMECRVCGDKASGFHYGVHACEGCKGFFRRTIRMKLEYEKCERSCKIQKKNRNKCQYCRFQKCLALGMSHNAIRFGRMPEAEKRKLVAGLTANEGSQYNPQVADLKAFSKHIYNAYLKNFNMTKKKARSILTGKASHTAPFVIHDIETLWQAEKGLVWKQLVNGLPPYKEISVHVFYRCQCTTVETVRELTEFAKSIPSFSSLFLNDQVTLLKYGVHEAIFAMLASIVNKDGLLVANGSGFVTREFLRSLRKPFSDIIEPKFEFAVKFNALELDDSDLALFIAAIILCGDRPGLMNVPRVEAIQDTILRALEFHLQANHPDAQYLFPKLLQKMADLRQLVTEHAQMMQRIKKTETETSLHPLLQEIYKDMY

[5] = test system: Mus musculus; test: Hypoglycemic activity in Balb/c mouse assessed as effective dose causing reduction in blood glucose level administered orally 60 mins prior to glucose challenge measured for 60 mins by IPGTT; type: functional; conditions: po, 1 h
[6] = AUC in hyperglycemic Balb/c mouse plasma at 29.4 mg/kg measured upto 60 mins; type: ADME, organism-based; parameters: dose 29.4 mg/kg, time <=60
[7] = test system: Rattus norvegicus; test: Hypoglycemic activity in Zucker fatty diabetes mellitus rat model assessed as increase in insulin levels in plasma at 3 mg/kg, po administered for 21 days and measured at 10 to 60 mins post glucose challenge on day 1 by OGTT; type: functional, organism-based; conditions: time 21.0 day
[8] = test system: Rattus norvegicus; test: Hypoglycemic activity in Zucker fatty diabetes mellitus rat model assessed as reduction in blood glucose level at 3 mg/kg, po administered for 21 days and measured at 10 to 60 mins post glucose challenge on day 1 by OGTT; type: functional, organism-based; conditions: time 21.0 day
[9] = target: Free fatty acid receptor 1 (Mus musculus) (UniProt Q76JU9); test: Agonist activity at Prolink-tagged mouse GPR40 fused with EA-tagged beta-arrestin expressed in human U2OS cells assessed as induction of beta-arrestin recruitment measured after 90 mins by beta-galactosidase based PathHunter assay relative to control; type: cell-based; conditions: filed as agonist
Free fatty acid receptor 1 (Mus musculus), sequence (Q76JU9 whole entry, the tested form may be a part): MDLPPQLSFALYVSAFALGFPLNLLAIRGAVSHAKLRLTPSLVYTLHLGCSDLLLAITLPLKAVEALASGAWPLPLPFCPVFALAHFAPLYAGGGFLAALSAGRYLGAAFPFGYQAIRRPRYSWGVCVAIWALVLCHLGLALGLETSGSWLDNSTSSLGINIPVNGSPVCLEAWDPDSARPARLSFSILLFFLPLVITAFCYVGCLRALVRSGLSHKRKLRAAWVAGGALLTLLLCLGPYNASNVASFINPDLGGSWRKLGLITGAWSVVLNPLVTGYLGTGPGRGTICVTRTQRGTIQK
Procedure, shortened: (§2)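 PathHunter β-gal complementation. Cells were incubated overnight at 5000/well in medium with 1% heat-inactivated FBS. Compound was added as a 20-point 2-fold series from a top final of 100 μM (1% DMSO) for 90 min at 37 °C, followed by detection reagents and chemiluminescence read after 1 h at rt.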

[10] = target: T4, Free fatty acid receptor 1 (Homo sapiens, UniProt O14842); test: Agonist activity at human recombinant full length GPR40 overexpressed in human HEK293 cells assessed as increase in intracellular calcium level measured over 3 mins by calcium 4 dye based FLIPR assay relative to 100 uM linoleic acid; type: functional, cell-based; conditions: filed as agonist
T4 sequence (O14842 whole entry): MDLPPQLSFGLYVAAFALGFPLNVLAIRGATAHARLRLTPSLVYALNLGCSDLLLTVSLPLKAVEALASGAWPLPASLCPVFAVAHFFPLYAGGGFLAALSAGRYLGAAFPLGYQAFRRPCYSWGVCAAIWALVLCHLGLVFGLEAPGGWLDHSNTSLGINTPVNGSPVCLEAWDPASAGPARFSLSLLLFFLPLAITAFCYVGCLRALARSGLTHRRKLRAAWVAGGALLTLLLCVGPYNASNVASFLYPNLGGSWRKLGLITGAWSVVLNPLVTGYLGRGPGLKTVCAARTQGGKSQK
Procedure, shortened: (§3)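 HEK293 cells overexpressing hGPR40 (25K/well) were cultured overnight in DMEM/F12 with 0.2% FBS and geneticin. Compound was tested at 40 μM–0.1 nM final (20-point, 1% DMSO), and FLIPR fluorescence was read over 3 min.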

[11] = target: T4, Free fatty acid receptor 1; test: Agonist activity at human recombinant full length GPR40 overexpressed in human HEK293 cells assessed as increase in inositol phosphate accumulation in presence of terbium cryptate-labeled anti IP1/d2-labelled IP1 measured after 120 mins by HTRF assay; type: functional, cell-based
Procedure, shortened: (§4)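 HEK293 hGPR40 cells (20K/well) were cultured overnight, washed, and held in IP1 stimulation buffer. IP-1 was measured by competitive HTRF immunoassay with terbium cryptate anti-IP1 mAb and d2-labelled IP1.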

[12] = target: T4, Free fatty acid receptor 1; test: Agonist activity at human recombinant full-length Prolink-tagged GPR40 fused with EA-tagged beta-arrestin expressed in human HEK293 cells assessed as induction of beta-arrestin recruitment measured after 90 mins by beta-galactosidase based PathHunter assay; type: cell-based; procedure, shortened: as §2
[13] = target: T4, Free fatty acid receptor 1; test: Agonist activity at human recombinant full length GPR40 overexpressed in human HEK293 cells assessed as increase in inositol phosphate accumulation in presence of terbium cryptate-labeled anti IP1/d2-labelled IP1 measured after 120 mins by HTRF assay relative to AMG837; type: functional, cell-based; conditions: filed as agonist; procedure, shortened: as §4
[14] = target: T4, Free fatty acid receptor 1; test: Agonist activity at human recombinant full length GPR40 overexpressed in human HEK293 cells assessed as increase in intracellular calcium level measured over 3 mins by calcium 4 dye based FLIPR assay; type: functional, cell-based; procedure, shortened: as §3
[15] = target: Free fatty acid receptor 1 (Rattus norvegicus, UniProt Q8K3T4); test: Agonist activity at Prolink-tagged rat GPR40 fused with EA-tagged beta-arrestin expressed in human U2OS cells assessed as induction of beta-arrestin recruitment measured after 90 mins by beta-galactosidase based PathHunter assay; type: cell-based; procedure, shortened: as §2
Free fatty acid receptor 1 (Rattus norvegicus, UniProt Q8K3T4), sequence (Q8K3T4 whole entry, the tested form may be a part): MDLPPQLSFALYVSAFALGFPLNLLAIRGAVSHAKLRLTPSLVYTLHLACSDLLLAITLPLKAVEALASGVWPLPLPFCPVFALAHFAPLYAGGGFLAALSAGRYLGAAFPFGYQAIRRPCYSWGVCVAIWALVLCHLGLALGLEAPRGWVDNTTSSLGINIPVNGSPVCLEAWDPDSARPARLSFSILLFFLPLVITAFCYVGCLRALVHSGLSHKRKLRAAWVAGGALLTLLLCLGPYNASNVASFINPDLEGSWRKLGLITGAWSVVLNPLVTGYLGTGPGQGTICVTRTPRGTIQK

[16] = target: T4, Free fatty acid receptor 1; test: Agonist activity at human recombinant full-length Prolink-tagged GPR40 fused with EA-tagged beta-arrestin expressed in human HEK293 cells assessed as induction of beta-arrestin recruitment measured after 90 mins by beta-galactosidase based PathHunter assay relative to control; type: cell-based; conditions: filed as agonist; procedure, shortened: as §2
[17] = target: Free fatty acid receptor 1 (Mus musculus, UniProt Q76JU9); test: Agonist activity at Prolink-tagged mouse GPR40 fused with EA-tagged beta-arrestin expressed in human U2OS cells assessed as induction of beta-arrestin recruitment measured after 90 mins by beta-galactosidase based PathHunter assay; type: cell-based; procedure, shortened: as §2
Free fatty acid receptor 1 (Mus musculus, UniProt Q76JU9), sequence (Q76JU9 whole entry, the tested form may be a part): as the sequence (Q76JU9 whole entry, the tested form may be a part) above

[18] = target: T4, Free fatty acid receptor 1; test: Displacement of [3H]-TAK-875 from human recombinant full-length GPR40 expressed in human HEK293 cell membrane incubated for 2 hrs by solid scintillation counting method; type: cell membranes
[19] = target: Free fatty acid receptor 1 (Rattus norvegicus) (UniProt Q8K3T4); test: Agonist activity at Prolink-tagged rat GPR40 fused with EA-tagged beta-arrestin expressed in human U2OS cells assessed as induction of beta-arrestin recruitment measured after 90 mins by beta-galactosidase based PathHunter assay relative to control; type: cell-based; conditions: filed as agonist; procedure, shortened: as §2
Free fatty acid receptor 1 (Rattus norvegicus), sequence (Q8K3T4 whole entry, the tested form may be a part): as the sequence (Q8K3T4 whole entry, the tested form may be a part) above

[20] = target: Voltage-gated inwardly rectifying potassium channel KCNH2 (Homo sapiens, UniProt Q12809); test: Inhibition of human ERG
Voltage-gated inwardly rectifying potassium channel KCNH2, sequence (Q12809 whole entry): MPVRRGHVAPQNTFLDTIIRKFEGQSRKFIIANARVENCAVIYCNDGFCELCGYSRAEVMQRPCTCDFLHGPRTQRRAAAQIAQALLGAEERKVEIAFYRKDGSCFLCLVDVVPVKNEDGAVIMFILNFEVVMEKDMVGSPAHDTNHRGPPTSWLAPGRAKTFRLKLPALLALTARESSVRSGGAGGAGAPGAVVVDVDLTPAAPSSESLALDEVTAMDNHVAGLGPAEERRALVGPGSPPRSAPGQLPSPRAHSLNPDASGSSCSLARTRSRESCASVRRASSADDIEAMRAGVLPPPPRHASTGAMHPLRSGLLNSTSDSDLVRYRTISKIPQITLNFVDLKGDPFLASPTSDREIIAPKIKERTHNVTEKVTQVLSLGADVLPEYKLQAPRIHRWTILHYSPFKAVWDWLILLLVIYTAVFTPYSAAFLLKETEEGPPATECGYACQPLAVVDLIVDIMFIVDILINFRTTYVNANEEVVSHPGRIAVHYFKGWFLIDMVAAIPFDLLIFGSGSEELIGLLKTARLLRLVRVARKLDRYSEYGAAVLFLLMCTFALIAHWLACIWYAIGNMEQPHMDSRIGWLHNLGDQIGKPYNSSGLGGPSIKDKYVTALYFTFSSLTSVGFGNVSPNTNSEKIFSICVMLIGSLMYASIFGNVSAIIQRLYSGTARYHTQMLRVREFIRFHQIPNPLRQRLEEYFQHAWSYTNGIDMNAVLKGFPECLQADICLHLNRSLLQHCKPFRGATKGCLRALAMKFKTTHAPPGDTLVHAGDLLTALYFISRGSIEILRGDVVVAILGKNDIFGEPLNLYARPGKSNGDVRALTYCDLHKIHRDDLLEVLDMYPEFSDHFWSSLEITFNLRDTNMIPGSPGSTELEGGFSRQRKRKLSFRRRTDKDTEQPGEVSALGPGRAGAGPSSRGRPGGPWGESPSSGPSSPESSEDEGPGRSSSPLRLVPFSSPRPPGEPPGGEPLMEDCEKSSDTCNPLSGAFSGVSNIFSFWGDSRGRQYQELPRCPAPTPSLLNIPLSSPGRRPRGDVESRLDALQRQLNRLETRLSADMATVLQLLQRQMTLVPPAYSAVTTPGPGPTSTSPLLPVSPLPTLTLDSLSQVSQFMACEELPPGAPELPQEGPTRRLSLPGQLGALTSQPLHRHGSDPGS

[21] = Drug distribution in C57BL/6 mouse spleen at 3 microg/kg, iv administered as single dose observed at 20 to 40 mins by LC-MS/MS analysis; type: ADME, organism-based; conditions: in vivo, 0.003 mg/kg, time 20-40 min, dose 3 µg/kg
Procedure, shortened: (§5)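 Tracer microdose study in fed male C57BL/6 mice: single 3 μg/kg IV dose in 25% HP-BCD. Mice were killed by cervical dislocation, and spleen, ascending colon, skeletal muscle and plasma were sampled at 20 and 40 min.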

[22] = target: Free fatty acid receptor 1 (Rattus norvegicus) (UniProt Q8K3T4); test: Agonist activity at GPR40 in Sprague-Dawley rat pancreatic islets assessed as induction of glucose-mediated insulin secretion measured after 90 mins in EBSS buffer by ELISA; type: tissue-based; conditions: Pancreatic islet, filed as agonist
Procedure, shortened: (§6)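 Glucose-dependent insulin secretion in mouse MIN6 cells or rat islet cells, scored as secretion above the glucose-alone level.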

[23] = AUC in hyperglycemic Balb/c mouse plasma at 1 mg/kg measured upto 60 mins; type: ADME, organism-based; parameters: dose 1 mg/kg, time <=60
[24] = Protein binding in C57BL/6 mouse plasma at 3 microg/kg, iv by LC-MS/MS analysis; type: ADME, organism-based; conditions: in vivo, 0.003 mg/kg, dose 3 µg/kg
[25] = Drug distribution in C57BL/6 mouse colon at 3 microg/kg, iv administered as single dose observed at 20 to 40 mins by LC-MS/MS analysis; type: ADME, organism-based; conditions: in vivo, 0.003 mg/kg, time 20-40 min, dose 3 µg/kg; procedure, shortened: as §5
[26] = target: Free fatty acid receptor 1 (Mus musculus) (UniProt Q76JU9); test: Agonist activity at GPR40 in mouse MIN6 cells assessed as induction of glucose-mediated insulin secretion incubated for 2 hrs by ELISA; type: cell-based; conditions: filed as agonist; procedure, shortened: as §6

Activity [1]	fraction unbound [2]	Activity [3]	Activity [4]	Emax [9] [%]	EC50 [15] [nM]	EC50 [17] [nM]	Emax [19] [%]	Compound	ED90 [5] [mg/kg]	Emax [10] [%]	EC50 [11] [nM]	EC50 [12] [nM]	Emax [13] [%]	EC50 [14] [nM]	Emax [16] [%]	Ki [18] [nM]	also measured
inactive	< 0.01	inactive	inactive					Cc1cc(OCCCS(C)(=O)=O)cc(C)c1-c1cccc(COc2ccc3c(c2)OC[C@H]3CC(=O)O)c1	29.4								AUC at 1 h [6]: 7370 ng·h/mL
								CN(CCOc1ccc(CC2SC(=O)NC2=O)cc1)c1ccccn1 (centres undefined)									Activity [7]: inactive; Activity [8]: inactive
inactive	< 0.01	inactive	inactive	128	3	1.4	119	CC#C[C@@H](CC(=O)O)c1ccc(OCc2ccc(CN3CCC4(C=Cc5ccccc54)CC3)c(OC)c2)cc1		61	7.4	10	345	17	140	2.5	Ki [20]: 6300 nM
inactive	< 0.01	inactive	inactive	137	3.2	1.5	148	CC#C[C@@H](CC(=O)O)c1ccc(OCc2cccc(-c3ccc(C(F)(F)F)cc3)c2)cc1	1								Drug uptake [21]: Not Active; Activity [22]: Active; AUC at 1 h [23]: 33900 ng·h/mL; PPB [24]: Active; Drug uptake [25]: Not Active; Activity [26]: Active

Compound	Activity [1]	fraction unbound [2]	Activity [3]	Activity [4]	Emax [9] [%]	EC50 [15] [nM]	EC50 [17] [nM]	Emax [19] [%]	ED90 [5] [mg/kg]	Emax [10] [%]	EC50 [11] [nM]	EC50 [12] [nM]	Emax [13] [%]	EC50 [14] [nM]	Emax [16] [%]	Ki [18] [nM]	also measured
CC#C[C@@H](CC(=O)O)c1ccc(OCc2cc(C)c(CN3CCC4(C=Cc5ccccc54)CC3)s2)cc1	inactive	< 0.01	inactive	inactive	122	1.1	0.69	121		65	0.98	3.9	132	2.9	127	3.5	
